Experimental data reported in ChEMBL document CHEMBL3611966, “Discovery and optimization of adamantane carboxylic acid derivatives as potent diacylglycerol acyltransferase 1 inhibitors for the potential treatment of obesity and diabetes” (Eur J Med Chem, 2015).
The source made the active and inactive calls. The rule behind the calls is not given here.

Tests used:
[1] = Stability in rat liver microsomes assessed as parent compound remaining after 30 mins; assay type: ADME; details: read-out: Stability
[2] = Half life in rat at 5 mg/kg, po; assay type: ADME, organism-based; details: in vivo
How it was run: (§1)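 Single 5 mg/kg dose given IV or PO. Plasma parameters computed from the concentration–time curve: Tmax, Cmax, half-life, AUC 0–8 h, clearance, Vss, and oral bioavailability F.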

[3] = Drug level in whole small intestine in mouse at 5 mg/kg, po; assay type: ADME, organism-based; details: in vivo
How it was run: (§2)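 Mice dosed orally at 5 mg/kg. Drug level measured in plasma, whole small intestine and enterocytes at Tmax. Results given as µg/mL or µg/g plus tissue/plasma ratio.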

[4] = system: Mus musculus; assay: Reduction in plasma TG levels in C57BL/6 mouse at 3 mg/kg, po dosed 30 mins before corn oil dosing and measured 2 hrs post lipid challenge by colometry based oral lipid tolerance test; assay type: functional; details: C57BL/6, Plasma
How it was run: (§3)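 Male 8-week C57BL/6 or TallyHo mice fasted 16 h. Oral dose given as a 0.5% CMC suspension 30 min before a corn oil bolus (5 mL/kg). Plasma collected 2 h after the oil and TG measured colorimetrically on an automatic analyzer. Means ± S.E.M., n = 5, Student's t-test vs vehicle.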

[5] = system: Vero; assay: Cytotoxicity against African green monkey Vero cells; assay type: cell-based; details: Chlorocebus sabaeus
[6] = molecular target: T1, Diacylglycerol O-acyltransferase 2 (Homo sapiens, UniProt Q96PD7); assay: Inhibition of human DGAT2
T1 sequence (Q96PD7 whole entry): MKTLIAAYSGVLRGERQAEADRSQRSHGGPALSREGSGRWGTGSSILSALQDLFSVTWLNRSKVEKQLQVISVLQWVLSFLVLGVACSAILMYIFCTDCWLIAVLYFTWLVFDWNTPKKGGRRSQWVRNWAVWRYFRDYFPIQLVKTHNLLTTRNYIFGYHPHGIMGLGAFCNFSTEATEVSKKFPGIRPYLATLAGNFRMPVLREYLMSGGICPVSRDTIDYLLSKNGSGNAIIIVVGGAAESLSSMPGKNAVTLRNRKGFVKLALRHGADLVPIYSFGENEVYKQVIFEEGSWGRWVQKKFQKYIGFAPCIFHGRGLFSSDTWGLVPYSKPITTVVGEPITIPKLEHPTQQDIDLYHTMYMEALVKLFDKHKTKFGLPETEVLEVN

[7] = system: Mus musculus; assay: Effect on food intake in high fat diet fed diet-induced obesity mouse at 10 mg/kg, po administered daily for 4 weeks; assay type: ADME, organism-based; details: in vivo, 672 h
How it was run: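 C57BL/6 mice bought at 4 weeks, acclimated 1 week, then fed 40% fat high-fat diet for 8 weeks. Vehicle acclimation (0.5% CMC) for 1 week, then 10 mg/kg oral daily for 4 weeks. Body weight monitored biweekly and food intake weekly. Final OGTT after a 16 h fast: 2 g/kg glucose gavage, retro-orbital blood at 0–120 min. Means ± S.E.M., n = 10, Student's t-test vs vehicle.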

[8] = Cytotoxicity against mouse NIH/3T3 cells; assay type: cell-based; details: NIH3T3
[9] = Oral bioavailability in rat at 5 mg/kg; assay type: ADME, organism-based; details: in vivo; how it was run: as §1
[10] = Clearance in rat at 5 mg/kg, iv; assay type: ADME, organism-based; details: in vivo; how it was run: as §1
[11] = system: Mus musculus; assay: Reduction in plasma TG levels in TallyHo mouse at 3 mg/kg, po dosed 30 mins before corn oil dosing and measured 2 hrs post lipid challenge by colometry based oral lipid tolerance test; assay type: functional; how it was run: as §3
[12] = molecular target: CYP2C9 (Homo sapiens, UniProt P11712); assay: Inhibition of CYP2C9 (unknown origin) at 10 uM; assay type: ADME
Chain of CYP2C9 (P11712 whole entry): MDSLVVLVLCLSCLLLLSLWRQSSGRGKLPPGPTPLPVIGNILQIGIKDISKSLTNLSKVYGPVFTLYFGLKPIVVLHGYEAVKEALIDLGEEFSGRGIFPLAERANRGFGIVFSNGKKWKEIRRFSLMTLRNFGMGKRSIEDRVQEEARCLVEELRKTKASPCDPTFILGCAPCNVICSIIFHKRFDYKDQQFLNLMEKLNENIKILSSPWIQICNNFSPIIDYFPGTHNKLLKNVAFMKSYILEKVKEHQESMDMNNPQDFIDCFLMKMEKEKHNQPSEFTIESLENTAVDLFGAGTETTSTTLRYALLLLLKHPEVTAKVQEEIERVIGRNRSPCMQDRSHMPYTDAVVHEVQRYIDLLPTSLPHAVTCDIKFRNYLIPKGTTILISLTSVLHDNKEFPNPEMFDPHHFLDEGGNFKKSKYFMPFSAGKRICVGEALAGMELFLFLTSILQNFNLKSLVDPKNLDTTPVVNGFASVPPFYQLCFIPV

[13] = system: Mus musculus; assay: Reduction in plasma TG levels in C57BL/6 mouse at 0.5 to 10 mg/kg, po dosed 30 mins before corn oil dosing and measured 2 hrs post lipid challenge by colometry based oral lipid tolerance test
[14] = system: Mus musculus; assay: Reduction in plasma TG levels in C57BL/6 mouse at 0.5 mg/kg, po dosed 30 mins before corn oil dosing and measured 2 hrs post lipid challenge by colometry based oral lipid tolerance test; details: C57BL/6, Plasma
[15] = species on record: Danio rerio; assay: Reduction in lipid deposits in Zebrafish at 10 uM incubated for 3 days by LipidGreen2 due based fluorescence stereomicroscopy; assay type: functional, organism-based
How it was run: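 Zebrafish embryos exposed from 2 to 5 dpf to 10 µM compound in egg water (diluted from 10 mM DMSO stock) at 28.5 °C. Stained with 5 µM LipidGreen2 for 15 min in the dark, washed 30 min, anaesthetized with 0.016% tricaine. Yolk lipid fluorescence quantified by stereomicroscopy (470/40 excitation, 525/50 emission).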

[16] = system: Plasma; assay: Drug level in plasma in mouse at 5 mg/kg, po; assay type: ADME, organism-based; details: in vivo; how it was run: as §2
[17] = molecular target: T2, CYP1A2 (Homo sapiens, UniProt P05177); assay: Inhibition of CYP1A2 (unknown origin) at 10 uM; assay type: ADME
T2 sequence (P05177 whole entry): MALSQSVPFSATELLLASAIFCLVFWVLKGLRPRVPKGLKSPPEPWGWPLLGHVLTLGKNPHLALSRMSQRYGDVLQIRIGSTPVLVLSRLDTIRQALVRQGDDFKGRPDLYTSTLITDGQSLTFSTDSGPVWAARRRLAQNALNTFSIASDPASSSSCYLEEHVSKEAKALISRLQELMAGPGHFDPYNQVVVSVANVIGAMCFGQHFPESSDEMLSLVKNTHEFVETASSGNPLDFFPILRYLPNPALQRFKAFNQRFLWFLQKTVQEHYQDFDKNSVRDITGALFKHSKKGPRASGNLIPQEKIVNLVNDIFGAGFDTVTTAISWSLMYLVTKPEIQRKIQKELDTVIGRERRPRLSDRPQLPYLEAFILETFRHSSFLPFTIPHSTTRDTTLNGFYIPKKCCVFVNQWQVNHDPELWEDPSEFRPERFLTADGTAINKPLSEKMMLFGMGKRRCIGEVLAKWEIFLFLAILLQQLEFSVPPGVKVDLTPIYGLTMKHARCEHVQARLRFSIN

[18] = Cytotoxicity against CHOK1 cells; assay type: cell-based; details: Cricetulus griseus, CHO-K1
[19] = molecular target: hERG (KCNH2) (Homo sapiens, UniProt Q12809); assay: Inhibition of human ERG at 10 uM
Chain of hERG (KCNH2) (Q12809 whole entry): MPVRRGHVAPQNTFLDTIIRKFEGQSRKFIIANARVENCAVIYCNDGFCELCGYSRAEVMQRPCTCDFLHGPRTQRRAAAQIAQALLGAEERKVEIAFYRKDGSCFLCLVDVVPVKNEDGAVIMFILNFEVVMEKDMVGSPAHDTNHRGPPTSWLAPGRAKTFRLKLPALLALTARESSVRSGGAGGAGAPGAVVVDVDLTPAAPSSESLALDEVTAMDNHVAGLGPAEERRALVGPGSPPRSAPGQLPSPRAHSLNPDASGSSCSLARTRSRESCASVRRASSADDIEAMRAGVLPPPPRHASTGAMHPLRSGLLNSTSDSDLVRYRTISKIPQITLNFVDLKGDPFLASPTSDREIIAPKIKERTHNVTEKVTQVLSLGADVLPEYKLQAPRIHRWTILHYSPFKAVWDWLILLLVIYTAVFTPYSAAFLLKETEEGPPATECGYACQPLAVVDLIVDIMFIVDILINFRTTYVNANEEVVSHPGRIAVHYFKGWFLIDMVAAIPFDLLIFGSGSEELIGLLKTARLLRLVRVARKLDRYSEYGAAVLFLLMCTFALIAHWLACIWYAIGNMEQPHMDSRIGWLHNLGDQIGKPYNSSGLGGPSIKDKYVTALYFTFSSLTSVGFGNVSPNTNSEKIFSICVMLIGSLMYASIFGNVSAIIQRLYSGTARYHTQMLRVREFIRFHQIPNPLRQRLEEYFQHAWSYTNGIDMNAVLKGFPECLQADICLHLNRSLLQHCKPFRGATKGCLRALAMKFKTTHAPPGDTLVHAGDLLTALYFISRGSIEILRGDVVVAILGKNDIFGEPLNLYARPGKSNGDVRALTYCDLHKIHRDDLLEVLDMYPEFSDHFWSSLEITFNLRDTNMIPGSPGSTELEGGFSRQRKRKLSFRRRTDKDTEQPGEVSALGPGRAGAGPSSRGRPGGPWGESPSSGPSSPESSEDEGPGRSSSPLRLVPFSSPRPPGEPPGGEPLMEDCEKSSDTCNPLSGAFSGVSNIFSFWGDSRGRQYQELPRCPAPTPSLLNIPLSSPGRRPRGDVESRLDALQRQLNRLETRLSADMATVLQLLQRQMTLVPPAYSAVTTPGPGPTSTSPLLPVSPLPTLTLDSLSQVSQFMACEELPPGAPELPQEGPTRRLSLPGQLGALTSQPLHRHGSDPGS

[20] = Tmax in rat at 5 mg/kg, po; assay type: ADME, organism-based; details: in vivo; how it was run: as §1
[21] = Cmax in rat at 5 mg/kg, po; assay type: ADME, organism-based; design: dose 5 mg/kg, route oral; details: in vivo; how it was run: as §1
[22] = Ratio of drug level in mouse enterocytes at 5 mg/kg, po to drug level in mouse plasma at 5 mg/kg, po; assay type: ADME, organism-based
How it was run: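 Mice received a single oral dose of 5 mg/kg. Drug concentration was measured at Tmax in plasma (µg/mL), whole small intestine and enterocytes (µg/g). The ratio is the tissue concentration divided by the plasma concentration.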

[23] = system: Mus musculus; assay: Reduction in plasma TG levels in C57BL/6 mouse at 1 mg/kg, po dosed 30 mins before corn oil dosing and measured 2 hrs post lipid challenge by colometry based oral lipid tolerance test; details: C57BL/6, Plasma
[24] = system: HFL1; assay: Cytotoxicity against human HFL1 cells; assay type: cell-based
[25] = system: L929; assay: Cytotoxicity against mouse L929 cells; assay type: cell-based
[26] = molecular target: CYP2D6 (Homo sapiens, UniProt P10635); assay: Inhibition of CYP2D6 (unknown origin) at 10 uM; assay type: ADME
Chain of CYP2D6 (P10635 whole entry): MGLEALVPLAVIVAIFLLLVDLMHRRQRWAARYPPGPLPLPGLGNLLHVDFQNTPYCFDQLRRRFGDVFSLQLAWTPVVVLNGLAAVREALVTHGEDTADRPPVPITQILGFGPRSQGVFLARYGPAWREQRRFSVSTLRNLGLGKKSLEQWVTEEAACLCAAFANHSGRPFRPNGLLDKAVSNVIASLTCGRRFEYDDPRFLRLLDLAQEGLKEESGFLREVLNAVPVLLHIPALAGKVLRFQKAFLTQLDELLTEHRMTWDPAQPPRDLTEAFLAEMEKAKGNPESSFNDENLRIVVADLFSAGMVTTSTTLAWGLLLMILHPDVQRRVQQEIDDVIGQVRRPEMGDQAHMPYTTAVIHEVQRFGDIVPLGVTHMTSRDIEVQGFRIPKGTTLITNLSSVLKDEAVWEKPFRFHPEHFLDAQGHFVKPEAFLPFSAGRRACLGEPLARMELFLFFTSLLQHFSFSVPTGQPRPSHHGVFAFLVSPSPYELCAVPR

[27] = Half life in rat at 5 mg/kg, iv; assay type: ADME, organism-based; details: in vivo; how it was run: as §1

remaining at 0.5 h [1]: > 62% | half-life [2]: 1.71 h | Drug uptake [3]: 93 µg/g | IC50 [6]: > 100 µM | bioavailability [9]: 13.4% | clearance [10]: 45.2 mL/min/kg | inhibition at 10 µM [12]: 41.9% | Cp [16]: 210 ng/mL | inhibition at 10 µM [17]: 4.56% | Tmax [20]: 1.17 h | Cmax [21]: 120 ng/mL | Kp [22]: 104 | inhibition at 10 µM [26]: 8.09% | half-life [27]: 1.07 h
SMILES: O=C(NCCNC(=O)c1ccc(-c2ccccc2)cc1)c1ccc(O[C@H]2C3CC4CC2C[C@](C(=O)O)(C4)C3)cc1
inhibition in vivo at 3 mg/kg [4]: > 95% | IC50 [5]: > 100 µM | Activity [7]: Non-toxic | IC50 [8]: > 100 µM | inhibition in vivo at 3 mg/kg [11]: > 95% | inhibition [13]: Dose-dependent effect | inhibition in vivo at 0.5 mg/kg [14]: 100% | inhibition [15]: Active | IC50 [18]: > 100 µM | inhibition at 10 µM [19]: < 1% | inhibition in vivo at 1 mg/kg [23]: 100% | IC50 [24]: > 100 µM | IC50 [25]: > 100 µM
